# UCH37 DUB inh: inhibitors of human UCH37 deubiquitinase, primary screen, biochemical, Ub-AMC cleavage, fluorescence; purified proteasome/UCH37; Ubiquitin carboxyl-terminal hydrolase isozyme L5 (Homo sapiens), Q9Y5K5; 0.33% of 330,000 active; inhibition, % (no concentration beside the values);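 active = mean inhibition over replicate wells above about 20%, limit read from the data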;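 also: 0% = compound-free wells with enzyme and 100% = wells lacking proteasome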
#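 assay system = human UCH37 enzyme supplied as purified proteasome complex | amount = proteasome at 0.15 nM in the dispensed enzyme solution | schedule = 30 min compound-proteasome preincubation then 25 min substrate reaction, room temperature | measured by = fluorescence, ex 355 nm, em 460 nm | benchmarks = no-proteasome wells (full inhibition) and compound-free wells (no inhibition)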
# LEDGF integ inh: blockers of LEDGF/p75-dependent integrase strand transfer – biochemical, TR-FRET, high throughput, primary screen. 0.64% of 370,000 active. inhibition, % at 3.7 µM. HIV-1 integrase (with human LEDGF/p75). TR-FRET IN-LEDGF/p75 DNA integration, Eu/Cy5;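 active = inhibition above the screen-wide mean plus 3 SD, cut at about 13% in these data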;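 also: signal is the Cy5 over europium emission ratio at 671 and 618 nm; 0% = plate median of compound wells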
# CASP6 VEID inh: human caspase-6 inhibitors, primary screen, biochemical, VEID-R110 fluorescence, single point, set 2 | P55212 | purified caspase-6, Z-VEID-R110 cleavage fluorescence | inhibition, % at 12.5 µM | 0.53% of 350,000 active | AID 686996, 2013;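 active = mean inhibition across replicates at least about 35%, with every replicate also reaching that limit, limit read from the data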;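 also: 0% = median of neutral control wells and 100% = no fluorescence left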
# TDP2 absorb: human TDP2 enzyme inhibitors, primary screen, biochemical, epi absorbance, recombinant enzyme; T5PNP hydrolysis, p-nitrophenol absorbance 415 nm; 0.34% of 370,000 active; inhibition, % at 12.8 µM;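 active = inhibition above the mean of all tested compounds plus 3 SD, set per campaign, cut at about 25% in these data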;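 also: 0% = DMSO with enzyme and 100% = buffer with substrate but no TDP2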
#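 Read-out basis: percent inhibition. System: recombinant human TDP2. Buffer or medium: Mg2+-containing Tris-HCl buffer, pH 7.5. Repeats: single replicate. Timing: reaction 2 h, 37 °C. Benchmarks: high control without enzyme, low control DMSO plus TDP2. Probe or stimulus: 5 mM T5PNP. Doses: 12.8 µM only. Measured by: epi absorbance of p-nitrophenol freed from T5PNP by hydrolysis.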
# NSD2 inh: NSD2 histone methyltransferase inhibitors, primary screen, biochemical, AlphaScreen, single concentration, set 2; Histone-lysine N-methyltransferase NSD2 (Homo sapiens), O96028; inhibition, % at 12.5 µM; 0.54% of 310,000 active; AID 743445, 2014; NSD2 peptide methylation, 120 min; in the data active = inhibition above about 50%
# * = called active by the depositor; . = no result shown; + = active, no number. Sampled rows, rich in hits. Any-hit rate of the full collection: about 1.3%.
SMILES,UCH37 DUB inh,LEDGF integ inh,CASP6 VEID inh,TDP2 absorb,NSD2 inh
O=C(O)C(c1ccccc1)N1C(=O)/C(=C\c2ccc(-c3ccc(Br)cc3)o2)SC1=S (configuration not stated),.,5.4,71.3*,-7.3,1.3
O=C1Cc2ccccc2C(=O)N1c1ccc(F)cc1Cl,-14.0,11.1,44.1*,-16.5,14.8
O=C(c1cccc(S(=O)(=O)N2CCCCCC2)c1)N1CCN(c2ccccc2F)CC1,0.6,1.7,47.9*,-7.6,-2.9
O=C(Oc1cccc(-n2cnnn2)c1)c1ccccc1Cl,4.3,-3.8,46.4*,-12.9,.
Cc1cc(C)c2c(c1)C(=NNC(=S)Nc1ccc(F)cc1)CCC2,1.1,.,.,.,.
CC1CCCC(=NNC(=O)COc2ccccc2Cl)C1 (configuration not stated),2.3,.,.,.,.
CCOc1ccc(N(CC(=O)NN=C(C)c2cccc(NC(C)=O)c2)S(=O)(=O)c2ccccc2)cc1,6.5,.,.,.,.
Nc1cc2[nH]c(=O)c3ccccc3c2cc1Br,.,1.0,0.1,8.8,-1.7
C#CCNC(=O)C[C@@H]1C[C@@]2(C(=O)OCC)CCC=C2N(Cc2ccc(Cl)cc2Cl)C1=O,.,3.2,76.5*,1.7,.
O=C(/C=C/c1ccco1)NC(=S)Nc1ccccc1O,6.3,9.3,51.4*,1.4,24.2
CC(=NNC(=S)NCCc1ccccc1)c1ccc(C#N)cc1,2.5,.,.,.,.
CC1(C(=O)NC2CCCCC2)CCC(=O)N1Cc1cccnc1 (configuration not stated),0.3,0.1,11.4,-3.7,.
CN(Cc1ccccc1)C(=O)c1[nH]cnc1C(=O)N[C@@H](Cc1ccccc1)C(=O)OC(C)(C)C,35.3*,-0.7,4.1,-9.6,.
NC(N)=NN=Cc1ccc(OS(=O)(=O)c2ccccc2)cc1,4.2,.,.,.,.
COc1ccc(C(=O)C(C)OC(=O)c2nc3nccc(C)n3n2)cc1 (configuration not stated),1.6,-2.7,91.2*,-5.3,-1.0
CCCOc1ccc(-c2c(C(=O)NN=Cc3ccc(OC)cc3)nnn2-c2nonc2N)cc1,0.6,.,.,.,.
O=C(CCCN1C(=O)/C(=C\c2ccco2)SC1=S)Nc1ccc2ccccc2c1,1.8,1.0,8.2,3.2,0.5
OC(CNCc1ccccc1)COCc1ccc(Cl)cc1 (configuration not stated),3.6,3.5,-4.2,11.3,40.4
CC1=NN(c2ccc(C(=O)O)cc2)C(=O)CC1,3.1,3.5,-5.6,-1.5,-0.7
CC(C)(C)CC(C)(C)SSc1n[nH]c(=S)s1,4.4,4.1,37.5*,3.4,-3.0
O=C(NCC(c1ccco1)N1CCc2ccccc21)c1ccccc1 (configuration not stated),4.9,-1.4,51.6*,7.0,14.3
O=C1CSC(=S)N1N=Cc1ccc(O)c([N+](=O)[O-])c1,7.8,.,.,.,.
O=C1Nc2cc(C(=O)NCCN3CCCCCC3)ccc2S/C1=C\c1ccccc1,2.7,2.5,99.0*,5.9,31.4
Cc1cc(NC(=O)C23CC4CC(C2)CC(n2cnc([N+](=O)[O-])n2)(C4)C3)no1,1.7,0.8,46.9*,-1.2,-1.3
CC(=O)N1CCc2c(sc(NC(=O)c3ccc([N+](=O)[O-])o3)c2C#N)C1,19.3,-0.2,37.6*,6.4,.
SMILES,UCH37 DUB inh,LEDGF integ inh,CASP6 VEID inh,TDP2 absorb,NSD2 inh
Cc1c(N=C2C=C(Br)C(=O)C(Br)=C2)c(=O)n(-c2ccccc2)n1C,2.4,56.7*,18.1,61.1*,29.7
Cc1c(C=NNC(=O)c2sc3ccccc3c2Cl)cnn1C,3.5,.,.,.,.
COc1ccc2oc(C(=O)N3CCN(c4ncccn4)CC3)c(C)c2c1,-3.1,0.2,35.9*,5.6,1.6
CN(Cc1ccco1)C(=O)CSc1nn2c(=O)c(C(C)(C)C)nnc2s1,6.7,2.5,43.2*,6.4,19.5
CCc1ccc(-n2c(C)cc(C=NNC(=O)OC)c2C)cc1,3.5,.,.,.,.
O=C(COC(=O)c1ccc([N+](=O)[O-])o1)NC1CCCc2ccccc21 (configuration not stated),20.1*,1.8,24.7,13.7,0.8
COc1ccc(NC(=O)C2Cc3ccccc3OC2=NO)cc1 (configuration not stated),-2.3,.,.,.,.
O=c1c2ccccc2nc(/C=C/c2cccnc2)n1Cc1ccccc1,11.1,10.3,46.5*,6.3,-1.6
CC(=O)N1c2ccc(Cl)cc2C2C=CCC2C1c1cccc2ccccc12 (configuration not stated),47.9*,.,.,.,.
O=C1NNC(c2ccccc2)=N/C1=C\c1ccccc1,23.2*,0.2,5.3,4.7,35.0
O=C(c1ccccc1)C1C(=O)c2ccccc2C1=O,30.6*,3.1,1.9,-1.4,38.8
CN(/C=C/C(=C/C=[N+](C)c1ccccc1)OCCCS(=O)(=O)[O-])c1ccccc1,21.1*,1.1,7.5,-6.1,4.3
COc1ccc(-c2cnc3nc(N=CN(C)C)nn3c2N=CN(C)C)cc1,0.1,.,.,.,.
Cc1ccc(C2=NOC(=O)/C2=C\c2ccc(C)o2)cc1,-3.3,4.0,40.7*,-7.0,22.0
O=C(NN=Cc1cc2c(cc1Cl)OCO2)c1cccnc1,2.2,.,.,.,.
Cc1ccc(N2C(=O)c3ccccc3C2C(=O)c2ccc(O)cc2O)cc1 (configuration not stated),4.1,11.1,73.8*,-5.2,1.2
COC(=O)C1=C(C(=O)OC)[C@@H]2N(C)c3ccccc3[C@@]23C[C@@H](C(=O)OC)N(C(=O)c2cccs2)C3=N1,2.0,1.1,-1.8,6.1,.
CC#CC#Cc1cccc(=O)o1,10.5,1.1,53.1*,8.9,1.3
COc1ccc(C=NNC(=O)CSCC(=O)Nc2ccccc2)cc1OC,4.1,.,.,.,.
O=C(CC1S/C(=N/N=C/C=C/c2ccccc2)NC1=O)Nc1ccc(C(=O)O)cc1 (configuration not stated),20.4*,0.4,4.5,4.9,1.2
N#C[C@@H]1[C@H](c2ccc(C3=CCCCC3)cc2)[C@@H](CO)N1S(=O)(=O)c1ccccc1,.,.,41.3*,.,.

# Screening results (PubChem)
